Assay results published in ChEMBL document CHEMBL1124816, “Effect of structure on potency and selectivity in 2,6-disubstituted 4-(2-arylethenyl)phenol lipoxygenase inhibitors” (J Med Chem, 1990).

Assays:
[1] = biological target: T1, Polyunsaturated fatty acid 5-lipoxygenase (Homo sapiens, UniProt P09917); experiment: Inhibition of human neutrophil 5-lipoxygenase
T1 sequence (P09917 whole entry): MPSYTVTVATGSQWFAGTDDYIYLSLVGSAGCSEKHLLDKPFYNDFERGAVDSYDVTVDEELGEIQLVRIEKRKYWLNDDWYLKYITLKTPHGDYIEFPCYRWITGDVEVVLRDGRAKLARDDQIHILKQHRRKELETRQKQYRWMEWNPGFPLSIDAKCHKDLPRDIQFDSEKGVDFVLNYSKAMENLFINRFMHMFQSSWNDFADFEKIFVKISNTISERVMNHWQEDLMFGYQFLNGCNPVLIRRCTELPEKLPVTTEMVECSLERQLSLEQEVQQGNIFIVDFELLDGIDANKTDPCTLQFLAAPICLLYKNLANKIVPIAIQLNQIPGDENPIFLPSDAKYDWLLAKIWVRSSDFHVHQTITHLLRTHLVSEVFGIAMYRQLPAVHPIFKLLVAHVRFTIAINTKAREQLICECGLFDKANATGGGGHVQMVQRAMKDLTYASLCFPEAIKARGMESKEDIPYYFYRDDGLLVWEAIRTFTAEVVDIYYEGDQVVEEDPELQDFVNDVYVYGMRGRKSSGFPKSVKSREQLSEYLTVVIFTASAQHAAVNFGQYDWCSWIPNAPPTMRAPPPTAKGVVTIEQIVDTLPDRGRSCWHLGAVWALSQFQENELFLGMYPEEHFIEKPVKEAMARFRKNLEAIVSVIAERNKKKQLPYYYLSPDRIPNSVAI

Cyclooxygenase [2] = biological target: T2, Cyclooxygenase (Homo sapiens, UniProt P35354+P23219); experiment: (§1) Inhibition of human platelet Prostaglandin G/H synthase at the concentration of 10 uM; assay type: functional
How it was run: (§2)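 CO activity measured in human platelets. Percent inhibition at a single test concentration is compared with untreated control, with significance by ANOVA and Tukey's multiple comparisons test (p < 0.05).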

Cyclooxygenase [3] = biological target: T2, Cyclooxygenase; experiment: Inhibition of human platelet Prostaglandin G/H synthase
Cyclooxygenase [4] = biological target: T2, Cyclooxygenase; experiment: (§3) Inhibition of human platelet Prostaglandin G/H synthase at the concentration of 1 uM; assay type: functional; how it was run: as §2
[5] = biological target: T3, Polyunsaturated fatty acid 5-lipoxygenase (Homo sapiens) (UniProt P09917); experiment: (§4) Inhibition of human neutrophil 5-lipoxygenase at the concentration of 1 uM
T3 sequence (whole entry): T1 sequence (P09917 whole entry)
How it was run: (§5)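 5-LO activity measured in human peripheral blood leukocytes. Percent inhibition at a single test concentration is compared with untreated control, with significance by ANOVA and Tukey's multiple comparisons test (p < 0.05).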

[6] = biological target: T3, Polyunsaturated fatty acid 5-lipoxygenase (Homo sapiens); experiment: Inhibition of human neutrophil 5-lipoxygenase at the concentration of 0.1 uM; how it was run: as §5
Cavia porcellus [7] = species on record: Cavia porcellus; experiment: Inhibition of cell influx (PMN) in guinea pig; assay type: functional
How it was run: (§6)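 Male Hartley guinea pigs (250–300 g), ovalbumin-sensitized, fasted, pretreated 60 min before challenge with pyrilamine (10 mg/kg ip), indomethacin (10 mg/kg ip) and test agent (ip as 5% Tween 80 suspension). Challenged with aerosolized ovalbumin; 4 h later anesthetized and exsanguinated for late-phase inflammatory cell influx counts (total cells, PMN).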

Cavia porcellus [8] = experiment: Inhibition of antigen-induced leukotriene-mediated bronchoconstriction in conscious guinea pig at the dose of 30mg/Kg, ip; assay type: functional
How it was run: (§7)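 Male Hartley guinea pigs (250–300 g), actively ovalbumin-sensitized, fasted 18 h, anesthetized, pleural pressure transducer fitted. Dosed 60 min before aerosolized ovalbumin challenge with pyrilamine (10 mg/kg ip), indomethacin (10 mg/kg ip) and test agent (ip as 5% Tween 80 suspension). Head-out plethysmography after recovery; Cdyn mean change from baseline over 5–15 min post-challenge vs controls; 5–10 animals per dose; Dunnett's test.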

Cavia porcellus [9] = species on record: Cavia porcellus; experiment: Inhibition of cell influx (total cells) in guinea pig; assay type: functional; how it was run: as §6
Cavia porcellus [10] = experiment: Inhibition of antigen-induced leukotriene-mediated bronchoconstriction in conscious guinea pig at the dose of 30mg/Kg, ip.; assay type: functional; how it was run: as §7
Cavia porcellus [11] = experiment: Inhibition of antigen-induced leukotriene-mediated bronchoconstriction in conscious guinea pig at the dose of 10mg/Kg, ip; assay type: functional; how it was run: as §7
Cyclooxygenase [12] = biological target: T2, Cyclooxygenase; experiment: as §3; how it was run: as §2
[13] = as §1; how it was run: as §2
[14] = biological target: T3, Polyunsaturated fatty acid 5-lipoxygenase (Homo sapiens); experiment: as §4; assay type: functional; how it was run: as §5
[15] = biological target: T3, Polyunsaturated fatty acid 5-lipoxygenase (Homo sapiens); experiment: Inhibition of lipoxygenase at the concentration of 0.1 uM; how it was run: as §5
[16] = biological target: T3, Polyunsaturated fatty acid 5-lipoxygenase (Homo sapiens); experiment: Inhibition of lipoxygenase at the concentration of 1 uM; how it was run: as §5
Cavia porcellus [17] = experiment: Inhibition of antigen-induced leukotriene-mediated bronchoconstriction in conscious guinea pig at the dose of 30mg/Kg, po.; assay type: functional
Cavia porcellus [18] = experiment: Inhibition of antigen-induced ileukotriene-mediated bronchoconstriction in conscious guinea pig at the dose of 300mg/Kg, po.; assay type: functional
Cavia porcellus [19] = experiment: Inhibition of antigen-induced leukotriene-mediated bronchoconstriction in conscious guinea pigat the dose of 100mg/Kg, ip; assay type: functional; how it was run: as §7
Cavia porcellus [20] = experiment: Inhibition of antigen-induced leukotriene-mediated bronchoconstriction in conscious guinea pig at the dose of 100mg/Kg, po.; assay type: functional

Compound	IC50 [1] [µM]	IC50 (Cyclooxygenase [3]) [µM]	inhibition in vivo at 30 mg/kg (Cavia porcellus [8]) [%]	other results
CCc1cc(/C=C/c2cccnc2)cc(CC)c1O	< 1	< 10		inhibition (Cyclooxygenase [2]): 82%; inhibition (Cyclooxygenase [4]): 20%; inhibition [5]: 86%; inhibition [6]: 36%
CCCc1cc(/C=C/c2cccs2)cc(OC)c1O	0.086	1.3	57	Inhibition (Cavia porcellus [7]): 54%; Inhibition (Cavia porcellus [9]): 77%
CCc1cc(/C=C/c2cccs2)cc(OC)c1O	0.09	1.4	51	
Cc1cc(/C=C/c2ccccc2C(=O)O)cc(C)c1O	> 1	> 10		inhibition (Cyclooxygenase [12]): 16%; inhibition [13]: 25%; inhibition [14]: 12%
COc1cc(/C=C/c2cccs2)cc(C)c1O	0.086	3.1	41	
CC(C)(C)c1cc(/C=C/c2cccnc2)cc(C(C)(C)C)c1O	1.7			Inhibition (Cavia porcellus [7]): 0%; inhibition in vivo at 30 mg/kg (Cavia porcellus [17]): -24%; inhibition in vivo at 300 mg/kg (Cavia porcellus [18]): 7.7%; inhibition in vivo at 100 mg/kg (Cavia porcellus [19]): 10%; inhibition in vivo at 100 mg/kg (Cavia porcellus [20]): -2%; Inhibition (Cavia porcellus [9]): 0%

The next lines start with results.

IC50 [1] [µM]	IC50 (Cyclooxygenase [3]) [µM]	Compound	inhibition in vivo at 30 mg/kg (Cavia porcellus [8]) [%]	other results
0.13	2.5	Cc1cccc(/C=C/c2cc(C)c(O)c(C)c2)c1		inhibition in vivo at 30 mg/kg (Cavia porcellus [10]): 49%
0.054	0.78	Cc1cc(/C=C/c2cccs2)cc(C)c1O	70.3	Inhibition (Cavia porcellus [7]): 95%; inhibition in vivo at 10 mg/kg (Cavia porcellus [11]): 34.5%; Inhibition (Cavia porcellus [9]): 78%
0.29	3.2	Cc1ccc(/C=C/c2cc(C)c(O)c(C)c2)cc1		inhibition in vivo at 30 mg/kg (Cavia porcellus [10]): 59%
0.091	1.5	COc1ccc(/C=C/c2cc(C)c(O)c(C)c2)cc1	28	
< 1	1	Cc1cc(/C=C/c2cc(F)cc(F)c2)cc(C)c1O		inhibition [15]: 6%; inhibition (Cyclooxygenase [12]): 50%; inhibition [16]: 81%; inhibition [13]: 74%
0.045	< 10	Cc1cc(/C=C/c2ccsc2)cc(C)c1O	26	inhibition (Cyclooxygenase [12]): 38%; inhibition [13]: 96%
< 1	< 10	Cc1cc(/C=C/c2ccc3ccccc3c2)cc(C)c1O		inhibition [15]: 16%; inhibition (Cyclooxygenase [12]): 37%; inhibition [16]: 61%; inhibition [13]: 66%
0.12	1.3	Cc1cc(/C=C/c2ccc(F)cc2)cc(C)c1O [ENOFELAST]		inhibition in vivo at 30 mg/kg (Cavia porcellus [10]): 43%
